The values that follow come from ChEMBL document CHEMBL1135349, “Synthesis and evaluation of novel pyrrolidinyl sordaricin derivatives as antifungal agents” (2002).

What all share (assay type): functional
In test [1] the test system is Aspergillus fumigatus. The test is described as follows: Minimum concentration required to inhibit the growth of Aspergillus fumigatus ATCC 26430 was determined. The method, boiled down: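 Microplate broth assay in RPMI1640 buffered at pH 7.0, incubated at 30 °C. The MIC was taken as the lowest test concentration giving 80% growth inhibition.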
Test [2] deals with Nakaseomyces glabratus. The test is described as follows: Minimum concentration required to inhibit the growth of Candida glabrata ATCC 90030 was determined. The method, boiled down: (§1)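 Yeast cells grown in microplates in RPMI1640 buffered to pH 7.0 at 35 °C, without serum. The MIC is the lowest concentration that inhibits growth by 80%.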
The test system of test [3] is Candida parapsilosis. As to the kind of experiment: Minimum concentration required to inhibit the growth of Candida parapsilosis ATCC 90018 was determined. As to conditions: Lodderomyces parapsilosis. The method, boiled down: as §1
For test [4], the system named is Candida tropicalis. The test is described as follows: Minimum concentration required to inhibit the growth of Candida tropicalis ATCC750 was determined. The method, boiled down: as §1
Test [5] relates to Candida albicans. The test is described as follows: Minimum concentration required to inhibit the growth of Candida albicans ATCC 24433 was determined. The method, boiled down: as §1
The test system of test [6] is Candida albicans. As to the kind of experiment: Minimum concentration required to inhibit the growth of Candida albicans ATCC 24433 was determined in the presence of horse serum (20%). The method, boiled down:
(§2)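 Run in RPMI1640 buffered at pH 7.0 with 20% horse serum added for the incubation, in microplates at 35 °C. The MIC is the lowest concentration inhibiting growth by 80%.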

For test [7], the system named is Candida albicans. The test is described as follows: Minimum concentration required to inhibit the growth of Candida albicans ATCC 64550 was determined. The method, boiled down:
as §1

For test [8], the system named is Candida albicans. The test is described as follows: Minimum concentration required to inhibit the growth of Candida albicans SANK51486 was determined. The method, boiled down: as §1
The subject of test [9] is Candida albicans. As to the kind of experiment: Minimum concentration required to inhibit the growth of Candida albicans TIMM3164 was determined. The method, boiled down:
as §1

Test [10] deals with Cryptococcus neoformans. As to the kind of experiment: Minimum concentration required to inhibit the growth of Cryptococcus neoformans TIMM1855 was determined. The method, boiled down:
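Medium was yeast nitrogen base buffered at pH 7.0, with microplates incubated at 35 °C. The MIC was defined as the lowest concentration producing 80% growth inhibition.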

In test [11] the test system is Candida albicans. As to the kind of experiment: Minimum concentration required to inhibit the growth of Candida albicans SANK51486 was determined in the presence of horse serum (20%). The method, boiled down: as §2

In brackets after ≈: the same amount, converted by molar mass. A value given as a limit tells only on which side of the number the result lay.

As to `CC(C)C1=CC2CC3(C=O)[C@@H]4CC[C@@H](C)[C@H]4CC2(CO[C@@H]2C[C@H](C)N(Cc4ccc5c(c4)OCO5)C2)C13C(=O)O` (some centres undefined), the MIC is more than 16 mg/L in [1]; more than 16 mg/L in test [2]; more than 16 mg/L in [3]; 4 mg/L (≈ 7.28 µM) in test [4]; 0.25 mg/L (≈ 0.455 µM) in test [5]; 1 mg/L in test [6]. Besides, the MIC was 0.5 mg/L (≈ 0.91 µM) in [7]; 0.13 mg/L (≈ 0.236 µM) in test [8]; 0.5 mg/L (≈ 0.91 µM) in test [9]; more than 16 mg/L in test [10]; 0.5 mg/L in [11].

Take `CC(C)C1=CC2CC3(C=O)[C@@H]4CC[C@@H](C)[C@H]4CC2(CS[C@@H]2C[C@H](C)N(Cc4ccccc4)C2)C13C(=O)O` (some centres undefined): the MIC in [1] was more than 16 mg/L; in test [2] it was more than 16 mg/L; in [3] it was more than 16 mg/L; in test [4], 4 mg/L (≈ 7.67 µM); in test [5], 0.5 mg/L (≈ 0.958 µM); in [6], 8 mg/L. In addition, the MIC in test [7] was 1 mg/L (≈ 1.92 µM); in test [8], 0.25 mg/L (≈ 0.479 µM); in test [9], 1 mg/L (≈ 1.92 µM); in test [10], more than 16 mg/L; in test [11], 4 mg/L.

Turning to `COc1ccc(CN2C[C@H](OCC34C[C@@H]5[C@H](C)CC[C@H]5C5(C=O)CC3C=C(C(C)C)C45C(=O)O)C[C@@H]2C)cc1` (some centres undefined), the minimal inhibitory concentration (MIC) was more than 16 mg/L in test [1]; 16 mg/L (≈ 29.9 µM) in test [2]; more than 16 mg/L in test [3]; 4 mg/L (≈ 7.47 µM) in test [4]; 0.5 mg/L (≈ 0.933 µM) in [5]; 1 mg/L in test [6]. The MIC was 0.5 mg/L (≈ 0.933 µM) in [7]; 0.25 mg/L (≈ 0.467 µM) in test [8]; 0.5 mg/L (≈ 0.933 µM) in test [9]; more than 16 mg/L in [10]; 0.5 mg/L in test [11].

As for `C=C(C)CN1C[C@H](OCC23C[C@@H]4[C@H](C)CC[C@H]4C4(C=O)CC2C=C(C(C)C)C34C(=O)O)O[C@H](C)[C@@H](OC)C1` (some centres undefined), the MIC is more than 16 mg/L in test [1]; 0.25 mg/L (≈ 0.472 µM) in test [2]; more than 16 mg/L in [3]; 0.13 mg/L (≈ 0.245 µM) in [4]; 0.03 mg/L (≈ 0.0566 µM) in test [5]; 0.5 mg/L in test [6]. Moreover, the MIC worked out at 0.03 mg/L (≈ 0.0566 µM) in test [7]; 0.02 mg/L (≈ 0.0378 µM) in test [8]; 0.03 mg/L (≈ 0.0566 µM) in test [9]; 0.25 mg/L (≈ 0.472 µM) in test [10]; 0.25 mg/L in test [11].

With `OC(Cn1cncn1)(Cn1cncn1)c1ccc(F)cc1F` [FLUCONAZOLE], the MIC is more than 4 mg/L in [1]; more than 4 mg/L in [2]; 0.5 mg/L (≈ 1.63 µM) in [3]; 2 mg/L (≈ 6.53 µM) in [4]; 0.5 mg/L (≈ 1.63 µM) in test [5]; more than 4 mg/L in test [7]. The MIC is 0.25 mg/L (≈ 0.816 µM) in [8], more than 4 mg/L in test [9] and more than 4 mg/L in test [10].

In the case of `CC(C)C1=CC2CC3(C=O)[C@@H]4CC[C@@H](C)[C@H]4CC2(CO[C@@H]2C[C@H](C)N(Cc4ccccc4)C2)C13C(=O)O` (some centres undefined), the MIC in test [1] is more than 16 mg/L; in test [2], more than 16 mg/L; in [3] it was more than 16 mg/L; in test [4] it was 8 mg/L (≈ 15.8 µM); in test [5], 1 mg/L (≈ 1.98 µM); in test [6], 4 mg/L. Besides, the MIC in test [7] was 2 mg/L (≈ 3.95 µM); in test [8], 0.5 mg/L (≈ 0.989 µM); in test [9], 2 mg/L (≈ 3.95 µM); in test [10], more than 16 mg/L; in test [11], 1 mg/L.

Take `C/C=C/C=C\C(=O)O[C@H]1[C@H](O)[C@H](OCC23C[C@@H]4[C@H](C)CC[C@H]4C4(C=O)CC2C=C(C(C)C)C34C(=O)O)O[C@H](C)[C@H]1OC` (some centres undefined): the MIC in [1] is more than 4 mg/L; in [2], more than 4 mg/L; in [3] it was more than 4 mg/L; in test [4], 0.5 mg/L (≈ 0.852 µM); in test [5], 0.5 mg/L (≈ 0.852 µM); in test [6], 4 mg/L. In addition, the MIC came to 0.5 mg/L (≈ 0.852 µM) in test [7], 0.25 mg/L (≈ 0.426 µM) in [8], 0.5 mg/L (≈ 0.852 µM) in [9] and 0.25 mg/L (≈ 0.426 µM) in test [10].

In general, MIC refers to the lowest concentration found to suppress growth.
